Key:
[1] = system: Mus musculus; test: Dose required to inhibit 50% of arachidonic acid-induced inflammation after oral administration obtained from dose-response curves; assay type: functional
In short: (§1)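 Balb/c mice (20 g; N=6-10 vehicle, typically 5-6 per drug group) dosed intragastrically with compound in distilled water. Thirty minutes later, 1.0 mg arachidonic acid in 20 µL cold acetone applied to left ear. Ear thickness measured 1 h later. Left ears then harvested and MPO activity read spectrophotometrically (Bradley method). ED50 from multiple dose–response studies (4–5 doses) by linear regression.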

[2] = target: Leukotriene B4 receptor 1 (Homo sapiens, UniProt Q15722); test: Inhibition of [3H]LTB4 binding to human neutrophils
Leukotriene B4 receptor 1, sequence (Q15722 whole entry): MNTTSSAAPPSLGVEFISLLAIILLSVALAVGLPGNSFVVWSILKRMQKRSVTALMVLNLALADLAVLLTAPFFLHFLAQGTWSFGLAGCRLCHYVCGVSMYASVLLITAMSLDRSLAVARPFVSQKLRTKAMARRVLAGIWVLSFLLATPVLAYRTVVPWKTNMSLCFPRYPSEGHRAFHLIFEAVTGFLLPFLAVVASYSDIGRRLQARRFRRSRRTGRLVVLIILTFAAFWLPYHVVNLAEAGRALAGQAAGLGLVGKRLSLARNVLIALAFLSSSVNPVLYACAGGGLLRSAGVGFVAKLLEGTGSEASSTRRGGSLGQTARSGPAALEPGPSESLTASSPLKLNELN
In short: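 Intact human PMNs (10^6; >90% neutrophils, >95% viable) incubated with 0.2 nM [3H]LTB4 for 20 min at 0 °C in Hanks balanced salt solution with 0.1% ovalbumin. Compound tested at 0.1 nM–10 µM; nonspecific binding defined with 1 µM unlabeled LTB4. Bound ligand separated by filtration and counted by scintillation. Duplicate curves of 5–8 concentrations, at least two assays.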

[3] = system: Mus musculus; test: Effect on Arachidonic Acid-Induced Mouse Ear Inflammation expressed as percent inhibition of MPO at 1000 ug/ear of topical administration; assay type: functional
[4] = system: Mus musculus; test: Effect on Arachidonic Acid-Induced Mouse Ear Inflammation expressed as percent inhibition of MPO at 50 mg/kg of oral administration; assay type: functional; in short: as §1
[5] = system: Mus musculus; test: Effect on Arachidonic Acid-Induced Mouse Ear Inflammation expressed as percent inhibition of MPO at 500 ug/ear of topical administration
[6] = system: Mus musculus; test: Dose required to inhibit 50% of arachidonic acid-induced inflammation after topical administration obtained from dose-response curves; assay type: functional
[7] = system: Mus musculus; test: Effect on Arachidonic Acid-Induced Mouse Ear Inflammation expressed as percent inhibition of MPO at 25 mg/kg of oral administration; assay type: functional; in short: as §1
[8] = system: Mus musculus; test: Effect on Arachidonic Acid-Induced Mouse Ear Inflammation expressed as percent inhibition of MPO at 50 ug/ear of topical administration; assay type: functional
[9] = target: Cysteinyl leukotriene receptor 1 (Homo sapiens, UniProt Q9Y271); test: Inhibitory concentration LTB4 with [3H]LTD4 in LTD4 receptor binding assay
Cysteinyl leukotriene receptor 1, sequence (Q9Y271 whole entry, looked up): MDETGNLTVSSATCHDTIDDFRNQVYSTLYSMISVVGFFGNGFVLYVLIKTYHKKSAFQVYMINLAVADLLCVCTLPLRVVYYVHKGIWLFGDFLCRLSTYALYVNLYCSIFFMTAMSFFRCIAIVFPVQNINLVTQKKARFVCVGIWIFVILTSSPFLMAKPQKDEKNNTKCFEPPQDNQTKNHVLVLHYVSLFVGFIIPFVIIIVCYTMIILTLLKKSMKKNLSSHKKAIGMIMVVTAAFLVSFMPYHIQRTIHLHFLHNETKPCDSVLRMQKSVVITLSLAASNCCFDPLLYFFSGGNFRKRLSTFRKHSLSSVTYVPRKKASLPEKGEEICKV

[10] = species: Homo sapiens; test: Concentration required to block LTB4 induced degranulation in human PMNs; assay type: functional
In short: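 Washed human PMNs (10^6, isolated by Ficoll-Hypaque, dextran sedimentation, hypotonic lysis) in 1 mL Earls balanced salt solution with 20 mM HEPES, 0.1% ovalbumin. Preincubated 10 min with 5 µg/mL cytochalasin B, then compound or vehicle 5 min at 37 °C, then 100 nM LTB4 for 3 min. Supernatant MPO measured kinetically at 460 nm (o-dianisidine/H2O2, pH 6.0). Four curves of 5–7 concentrations; mean IC50 ± SEM.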

[11] = target: T1, Polyunsaturated fatty acid 5-lipoxygenase (Rattus norvegicus, UniProt P12527); test: Concentration required to inhibit RBL-1 supernatant 5-lipoxygenase
T1 sequence (P12527 whole entry): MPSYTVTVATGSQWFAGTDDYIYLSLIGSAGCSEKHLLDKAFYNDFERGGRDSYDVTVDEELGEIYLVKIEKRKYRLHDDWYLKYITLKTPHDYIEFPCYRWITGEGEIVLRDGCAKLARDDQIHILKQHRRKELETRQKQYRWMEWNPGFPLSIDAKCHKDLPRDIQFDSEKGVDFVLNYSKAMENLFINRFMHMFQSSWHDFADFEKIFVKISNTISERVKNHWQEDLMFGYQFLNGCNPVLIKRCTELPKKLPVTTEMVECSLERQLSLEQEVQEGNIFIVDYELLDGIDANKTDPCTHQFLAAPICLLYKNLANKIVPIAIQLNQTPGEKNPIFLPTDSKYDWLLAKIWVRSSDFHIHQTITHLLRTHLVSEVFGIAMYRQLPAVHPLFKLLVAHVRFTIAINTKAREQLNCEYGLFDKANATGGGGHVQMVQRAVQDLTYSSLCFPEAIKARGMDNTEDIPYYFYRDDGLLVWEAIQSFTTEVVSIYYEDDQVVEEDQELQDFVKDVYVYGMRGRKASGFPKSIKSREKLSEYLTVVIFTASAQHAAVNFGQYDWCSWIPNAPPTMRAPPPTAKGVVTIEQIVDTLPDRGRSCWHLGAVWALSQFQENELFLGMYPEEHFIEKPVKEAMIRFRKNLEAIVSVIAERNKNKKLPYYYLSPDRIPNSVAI

| Ki [2] | SMILES | ED50 [1] | inhibition in vivo at 50 mg/kg [4] | ED50 [6] | also measured |
| --- | --- | --- | --- | --- | --- |
| 1.5 nM | COc1ccc(CCCCOc2ccc(CSc3c(Cl)cccc3Cl)nc2/C=C/C(=O)O)cc1 | 57.6 mg/kg | 54% |  | Inhibition [3]: 82% |
|  | COc1ccc(CCCCCCCCOc2ccc(CSCc3cccc(C(=O)O)c3)nc2/C=C/C(=O)O)cc1 |  | 0% | 390 ug ear-1 | Inhibition [5]: 69% |
| 1.2 nM | COc1ccc(CCOc2ccc(CSc3c(Cl)cccc3Cl)nc2/C=C/C(=O)O)cc1 |  |  |  |  |
| 12 nM | O=C(O)/C=C/c1nc(CSc2c(Cl)cccc2Cl)ccc1OCc1ccc(F)cc1 |  |  |  |  |
| 1.4 nM | O=C(O)/C=C/c1nc(CSc2c(Cl)cccc2Cl)ccc1OCCCc1ccccc1 |  |  |  |  |
| 1.3 nM | O=C(O)/C=C/c1nc(CSc2c(Cl)cccc2Cl)ccc1OCCc1ccc(Cl)cc1 |  |  |  |  |
|  | COc1ccc(CCCCCCCCOc2ccc(C[S+]([O-])c3cccc(N)c3)nc2/C=C/C(=O)O)cc1 (stereo not drawn) |  | 0% | 350 ug ear-1 | Inhibition [5]: 55% |
| 1.5 nM | O=C(O)/C=C/c1nc(CSc2c(Cl)cccc2Cl)ccc1OCCc1ccc(F)cc1 | 14.1 mg/kg |  |  | inhibition in vivo at 25 mg/kg [7]: 75% |
| 0.78 nM | O=C(O)/C=C/c1nc(CSc2c(Cl)cccc2Cl)ccc1OCCc1ccccc1 [TICOLUBANT] | 14.8 mg/kg |  | 8 ug ear-1 | inhibition in vivo at 25 mg/kg [7]: 70%; Inhibition [8]: 83%; IC50 [9]: 16800 nM; IC50 [10]: 53 nM; IC50 [11]: 8200 nM |
| 2.8 nM | COc1ccc(CCCCOc2ccc(CSc3ccccc3)nc2/C=C/C(=O)O)cc1 |  | 26% |  | Inhibition [3]: 49% |

Reference: ChEMBL document CHEMBL1129796, “(E)-3-[6-[[(2,6-dichlorophenyl)thio]methyl]-3-(2-phenylethoxy)-2- pyridinyl]-2-propenoic acid: a high-affinity leukotriene B4 receptor antagonist with oral antiinflammatory activity” (J Med Chem, 1996)
